Test results: ChEMBL document CHEMBL3046604, “Synthesis and fungistatic activity of new groups of 2,4-dihydroxythiobenzoyl derivatives against phytopathogenic fungi” (J Agric Food Chem, 2003)
The source made the active and inactive calls. The rule behind the calls is not given here.

What was measured:
[1] = Lipophilicity, log K of the compound in methanol-water mixture by HPLC; type: physicochemical
Summary of the method: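 Reversed-phase HPLC on a Hypersil BDS C18 column (5 µm, 150 × 4.6 mm) with UV detection at 320 nm. Samples were dissolved in methanol. Mobile phase was methanol at varying volume fractions in 10 mM acetate buffer pH 4, run at 1 mL/min and room temperature. Dead time was taken from injection of acetone dissolved in water.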

Blumeria graminis [2] = test: Fungistatic activity against Blumeria graminis infested wheat seedling assessed as inhibition of fungal infection at 500 ug/ml applied as spray after 7 to 14 days under green house conditions relative to control; type: functional
Summary of the method: (§1)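 Greenhouse test on healthy wheat seedlings with Erysiphe graminis. At the well-developed first-leaf stage, plants were sprayed with compound solution at 1000 or 500 µg/mL, 10 mL of solution per treatment, with three repeats in 9 cm paraffin cups.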

Blumeria graminis [3] = test: Fungistatic activity against Blumeria graminis infested wheat seedling assessed as inhibition of fungal infection at 1000 ug/ml applied as spray after 7 to 14 days under green house conditions relative to control; type: functional; summary of the method: as §1
Phytophthora cactorum [4] = test: Fungistatic activity against Phytophthora cactorum assessed as mycelial growth inhibition at 20 ug/ml after 4 to 8 days relative to control; type: functional; details: for inhibition of growth at 20 µg/mL: read-out: GI
Summary of the method: (§2)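 Compound solutions or suspensions were diluted into PDA agar to final 200 or 20 µg/mL and poured into Petri dishes. Once the agar set, mycelium-covered agar disks of the fungus were placed at three sites on the surface. Linear colony growth was measured after 4-8 days, depending on the culture. Inhibition J = [(C − T)/C] × 100 versus untreated control, reported on a four-degree scale.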

Phytophthora cactorum [5] = test: Fungistatic activity against Phytophthora cactorum assessed as mycelial growth inhibition at 200 ug/ml after 4 to 8 days relative to control; type: functional; details: for inhibition of growth at 200 µg/mL: read-out: GI; summary of the method: as §2
Fusarium culmorum [6] = test: Fungistatic activity against Fusarium culmorum assessed as mycelial growth inhibition at 20 ug/ml after 4 to 8 days relative to control; type: functional; details: for inhibition of growth at 20 µg/mL: read-out: GI; summary of the method: as §2
Fusarium culmorum [7] = test: Fungistatic activity against Fusarium culmorum assessed as mycelial growth inhibition at 200 ug/ml after 4 to 8 days relative to control; type: functional; details: for inhibition of growth at 200 µg/mL: read-out: GI; summary of the method: as §2
Rhizoctonia solani [8] = test: Fungistatic activity against Rhizoctonia solani assessed as mycelial growth inhibition at 20 ug/ml after 4 to 8 days relative to control; type: functional; details: for inhibition of growth at 20 µg/mL: read-out: GI; summary of the method: as §2
Rhizoctonia solani [9] = test: Fungistatic activity against Rhizoctonia solani assessed as mycelial growth inhibition at 200 ug/ml after 4 to 8 days relative to control; type: functional; details: for inhibition of growth at 200 µg/mL: read-out: GI; summary of the method: as §2
Botrytis cinerea [10] = test: Fungistatic activity against Botryotinia fuckeliana assessed as mycelial growth inhibition at 20 ug/ml after 4 to 8 days relative to control; type: functional; details: for inhibition of growth at 20 µg/mL: read-out: GI; summary of the method: as §2
Alternaria alternata [11] = test: Fungistatic activity against Alternaria alternata assessed as mycelial growth inhibition at 20 ug/ml after 4 to 8 days relative to control; type: functional; details: for inhibition of growth at 20 µg/mL: read-out: GI; summary of the method: as §2
Botrytis cinerea [12] = test: Fungistatic activity against Botryotinia fuckeliana assessed as mycelial growth inhibition at 200 ug/ml after 4 to 8 days relative to control; type: functional; details: for inhibition of growth at 200 µg/mL: read-out: GI; summary of the method: as §2
Alternaria alternata [13] = test: Fungistatic activity against Alternaria alternata assessed as mycelial growth inhibition at 200 ug/ml after 4 to 8 days relative to control; type: functional; details: for inhibition of growth at 200 µg/mL: read-out: GI; summary of the method: as §2

SMILES | log K [1] | inhibition at 500 µg/mL (Blumeria graminis [2]) [%] | inhibition at 1000 µg/mL (Blumeria graminis [3]) [%] | inhibition of growth at 20 µg/mL (Phytophthora cactorum [4]) [%] | inhibition of growth at 200 µg/mL (Phytophthora cactorum [5]) [%] | inhibition of growth at 20 µg/mL (Fusarium culmorum [6]) [%] | inhibition of growth at 200 µg/mL (Fusarium culmorum [7]) [%] | inhibition of growth at 20 µg/mL (Rhizoctonia solani [8]) [%] | inhibition of growth at 200 µg/mL (Rhizoctonia solani [9]) [%] | inhibition of growth at 20 µg/mL (Botrytis cinerea [10]) [%] | inhibition of growth at 20 µg/mL (Alternaria alternata [11]) [%] | inhibition of growth at 200 µg/mL (Botrytis cinerea [12]) [%] | inhibition of growth at 200 µg/mL (Alternaria alternata [13]) [%] | further results
Oc1ccc(C(=S)NNc2nncc3ccccc23)c(O)c1 | 0.228 |  |  |  |  |  |  |  |  |  |  |  |  | 
O=C(Nc1ccccc1)c1ccccc1NC(=S)c1ccc(O)cc1O | -0.37 | 0 | 41 | 0 | 61 | 0 | 61 | 21 | 61 | 0 | 0 | 41 | 61 | 
O=C(CC(=O)c1ccc(NC(=S)c2ccc(O)cc2O)cc1)Nc1ccccc1Cl | -0.29 |  |  |  |  |  |  |  |  |  |  |  |  | 
Oc1ccc(C(=S)n2nnc3cc(Cl)ccc32)c(O)c1 | 0.936 | 0 | 21 | 21 | 81 | 0 | 81 | 21 | 81 | 21 | 0 | 81 | 81 | 
Oc1ccc(C(=S)NNC(=S)Nc2cccc(Cl)c2)c(O)c1 | 0.229 | 0 | 0 | 0 | 61 | 0 | 0 | 0 | 0 | 0 | 0 | 0 | 0 | 
O=C(OC/C=C/c1ccccc1)c1ccccc1NC(=S)c1ccc(O)cc1O | 0.488 | 21 | 21 | 41 | 81 | 41 | 81 | 21 | 81 | 21 | 41 | 61 | 61 | 
Oc1ccc(C(=S)NN=C(c2ccccc2)c2ccccc2)c(O)c1 | 0.642 | 0 | 21 | 0 | 41 | 0 | 0 | 0 | 0 | 0 | 0 | 0 | 41 | 
CCOC(=O)Cc1csc(NC(=S)c2ccc(O)cc2O)n1 | 0.048 | 0 | 21 | 0 | 41 | 0 | 0 | 0 | 0 | 0 | 0 | 0 | 21 | 
Oc1ccc(C(=S)NNC(=S)Nc2ccc(F)cc2)c(O)c1 | 0.24 | 0 | 0 | 0 | 0 | 0 | 0 | 0 | 0 | 0 | 0 | 0 | 21 | 
O=C(O)c1cc2cc(OCc3ccccc3)ccc2n1C(=S)c1ccc(O)cc1O | 0.405 | 0 | 21 | 0 | 41 | 0 | 21 | 0 | 0 | 0 | 0 | 0 | 21 | 
Oc1ccc(C(=S)NC2=NN(c3ccccc3)CC2)c(O)c1 | 0.643 |  |  |  |  |  |  |  |  |  |  |  |  | 
Oc1ccc(C(=S)NC(=S)c2cccnc2)c(O)c1 | 0.751 | 0 | 21 | 0 | 81 | 0 | 81 | 0 | 61 | 0 | 0 | 81 | 61 | 
Oc1ccc(C(=S)NN=C2c3ccccc3-c3ccccc32)c(O)c1 | 0.232 | 0 | 0 | 0 | 41 | 0 | 0 | 0 | 0 | 0 | 0 | 21 | 41 | 
COC(=O)Nc1nc2ccccc2[nH]1 [CARBENDAZIM] |  |  |  | 81 | 81 | 81 | 81 | 81 | 81 |  |  |  |  | growth inhibition (GI) (Botrytis cinerea [10]): inactive; growth inhibition (GI) (Alternaria alternata [11]): inactive; growth inhibition (GI) (Botrytis cinerea [12]): inactive; growth inhibition (GI) (Alternaria alternata [13]): inactive
CC(C)(C)c1nnc(NC(=S)c2ccc(O)cc2O)s1 | -0.131 | 0 | 21 | 0 | 0 | 0 | 0 | 0 | 0 | 0 | 0 | 0 | 0 | 
O=C(NNC(=S)c1ccc(O)cc1O)c1ccncc1 | -0.21 |  |  |  |  |  |  |  |  |  |  |  |  | 
COc1ccc(COC(=O)NNC(=S)c2ccc(O)cc2O)cc1 | 0.103 |  |  |  |  |  |  |  |  |  |  |  |  | 
CCOc1ccc(C(=O)NNC(=S)c2ccc(O)cc2O)cc1 | 0.352 |  |  |  |  |  |  |  |  |  |  |  |  | 
CCOC(=O)c1c(C)csc1NC(=S)c1ccc(O)cc1O | -0.28 |  |  |  |  |  |  |  |  |  |  |  |  | 
CC12CC1(C)C(=O)N(c1cc(Cl)cc(Cl)c1)C2=O (stereo not given) [PROCYMIDONE] |  |  |  |  |  |  |  |  |  | 81 | 81 | 81 | 81 | growth inhibition (GI) (Phytophthora cactorum [4]): inactive; growth inhibition (GI) (Phytophthora cactorum [5]): inactive; growth inhibition (GI) (Fusarium culmorum [6]): inactive; growth inhibition (GI) (Fusarium culmorum [7]): inactive; growth inhibition (GI) (Rhizoctonia solani [8]): inactive; growth inhibition (GI) (Rhizoctonia solani [9]): inactive
